Test results taken from PMC10373460 (ACS Omega, 2023).
Entries after “also recorded” stand apart in the source; their conditions may differ.

Key:
[1] = molecular target: α-glucosidase from S. cerevisiae E.C. 3.2.1.20 (Saccharomyces cerevisiae, UniProt P53341); experiment: Inhibition of α-glucosidase activity in vitro; type: biochemical; conditions: for inhibition at 10 µM: read-out: %inhibition (10 μM)
α-glucosidase = α-glucosidase (Saccharomyces cerevisiae, UniProt P53341); experiment: Enzyme kinetic study; type: biochemical; conditions: for inhibition mode: Lineweaver–Burk plots, Km increased, Vmax unaffected
How it was run: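 S. cerevisiae α-glucosidase solution (0.1 U/mL) and pNPG substrate solution (1 mM) prepared in […] pH 6.9 phosphate buffer. Enzyme preincubated with test compound (DMSO stock) for 10 min at 37 °C, then substrate added for 20 min at 37 °C. Stopped with 1 M Na2CO3, read at 405 nm. Lineweaver–Burk plots at several inhibitor concentrations; Ki from secondary replot of slope versus concentration.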

α-glucosidase, sequence (P53341 whole entry): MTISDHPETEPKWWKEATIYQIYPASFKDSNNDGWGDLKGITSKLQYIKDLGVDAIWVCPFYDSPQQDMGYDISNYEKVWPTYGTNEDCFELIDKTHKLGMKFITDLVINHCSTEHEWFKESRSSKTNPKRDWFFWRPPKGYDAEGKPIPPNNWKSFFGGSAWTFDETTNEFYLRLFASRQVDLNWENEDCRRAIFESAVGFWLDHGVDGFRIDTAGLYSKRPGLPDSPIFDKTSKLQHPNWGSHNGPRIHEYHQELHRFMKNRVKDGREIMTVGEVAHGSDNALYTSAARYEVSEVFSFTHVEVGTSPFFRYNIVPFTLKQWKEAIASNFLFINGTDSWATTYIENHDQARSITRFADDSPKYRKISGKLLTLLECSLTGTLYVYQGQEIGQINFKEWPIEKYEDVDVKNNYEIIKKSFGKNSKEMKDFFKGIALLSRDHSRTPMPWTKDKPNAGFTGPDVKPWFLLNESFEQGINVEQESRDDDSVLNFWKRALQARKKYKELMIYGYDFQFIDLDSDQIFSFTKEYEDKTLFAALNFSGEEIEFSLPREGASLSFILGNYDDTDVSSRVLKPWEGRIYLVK
α-glucosidase from S. cerevisiae E.C. 3.2.1.20, sequence (P53341 whole entry): as above

SMILES	IC50 [1] [µM]	also measured
O=c1cc(O)c2ccccc2o1 [4-hydroxycoumarin]	> 200	
O=c1oc2ccccc2c(O)c1C(c1ccccc1Cl)c1c(O)c2ccccc2oc1=O [Compound 2, 3,3′-((2-Chlorophenyl)methylene)bis(4-hydroxy-2H-chromen-2-one)]	8.12 ± 0.59	
COc1cc(C(c2c(O)c3ccccc3oc2=O)c2c(O)c3ccccc3oc2=O)cc(Br)c1O [Compound 16, 3,3′-((3-Bromo-4-hydroxy-5-methoxyphenyl)methylene)bis(4-hydroxy-2H-chromen-2-one)]	5.1 ± 0.18	
O=c1oc2ccccc2c(O)c1C(c1cccc(Cl)c1)c1c(O)c2ccccc2oc1=O [Compound 3, 3,3′-((3-Chlorophenyl)methylene)bis(4-hydroxy-2H-chromen-2-one)]	6.06 ± 0.06	
CCCCCCCCOc1c(Br)cc(C(c2c(O)c3ccccc3oc2=O)c2c(O)c3ccccc3oc2=O)cc1Br [Compound 19, 3,3′-((3,5-Dibromo-4-(octyloxy)phenyl)methylene)bis(4-hydroxy-2H-chromen-2-one)]		inhibition at 10 µM [1]: 98.95 ± 0.26%; Ki (α-glucosidase): 1.8 µM; inhibition mode (α-glucosidase): competitive inhibition
O=c1oc2ccccc2c(O)c1C(c1ccc(Cl)c(Cl)c1)c1c(O)c2ccccc2oc1=O [Compound 8, 3,3′-((3,4-Dichlorophenyl)methylene)bis(4-hydroxy-2H-chromen-2-one)]	1.9 ± 0.14	
O=c1oc2ccccc2c(O)c1C(c1ccc(F)c(Br)c1)c1c(O)c2ccccc2oc1=O [Compound 11, 3,3′-((3-Bromo-4-fluorophenyl)methylene)bis(4-hydroxy-2H-chromen-2-one)]	2.89 ± 0.25	
O=c1oc2ccccc2c(O)c1C(c1ccc(Cl)cc1)c1c(O)c2ccccc2oc1=O [Compound 4, 3,3′-((4-Chlorophenyl)methylene)bis(4-hydroxy-2H-chromen-2-one)]	3.19 ± 0.41	
O=c1oc2ccccc2c(O)c1C(c1ccc(Br)c([N+](=O)[O-])c1)c1c(O)c2ccccc2oc1=O [Compound 10, 3,3′-((4-Bromo-3-nitrophenyl)methylene)bis(4-hydroxy-2H-chromen-2-one)]	3.41 ± 0.17	
CCCCOc1c(Br)cc(C(c2c(O)c3ccccc3oc2=O)c2c(O)c3ccccc3oc2=O)cc1Br [Compound 18, 3,3′-((3,5-Dibromo-4-butoxyphenyl)methylene)bis(4-hydroxy-2H-chromen-2-one)]		inhibition at 10 µM [1]: 99.67 ± 0.42%; Ki (α-glucosidase): 3.93 µM; inhibition mode (α-glucosidase): competitive inhibition; also recorded: competitive binding mode
O=c1oc2ccccc2c(O)c1C(c1cc(Br)c(O)c(Br)c1)c1c(O)c2ccccc2oc1=O [Compound 14, 3,3′-((3,5-Dibromo-4-hydroxyphenyl)methylene)bis(4-hydroxy-2H-chromen-2-one)]	2.38 ± 0.24	
COc1c(Br)cc(C(c2c(O)c3ccccc3oc2=O)c2c(O)c3ccccc3oc2=O)cc1Br [Compound 17, 3,3′-((3,5-Dibromo-4-methoxyphenyl)methylene)bis(4-hydroxy-2H-chromen-2-one)]		inhibition at 10 µM [1]: 99.77 ± 0.49%; Ki (α-glucosidase): 4.81 µM
COc1ccc(C(c2c(O)c3ccccc3oc2=O)c2c(O)c3ccccc3oc2=O)cc1Br [Compound 13, 3,3′-((3-Bromo-4-methoxyphenyl)methylene)bis(4-hydroxy-2H-chromen-2-one)]	3.8 ± 0.05	
O=c1oc2ccccc2c(O)c1C(c1cccc([N+](=O)[O-])c1)c1c(O)c2ccccc2oc1=O [Compound 9, 3,3′-((3-Nitrophenyl)methylene)bis(4-hydroxy-2H-chromen-2-one)]	14.8 ± 0.32	
O=c1oc2ccccc2c(O)c1C(c1ccc(O)c(Br)c1)c1c(O)c2ccccc2oc1=O [Compound 12, 3,3′-((3-Bromo-4-hydroxyphenyl)methylene)bis(4-hydroxy-2H-chromen-2-one)]	4.15 ± 0.06	
O=c1oc2ccccc2c(O)c1C(c1ccc(F)cc1)c1c(O)c2ccccc2oc1=O [Compound 5, 3,3′-((4-Fluorophenyl)methylene)bis(4-hydroxy-2H-chromen-2-one)]	12.31 ± 0.08	
O=c1oc2ccccc2c(O)c1C(c1ccccc1)c1c(O)c2ccccc2oc1=O [Compound 1, 3,3′-(Phenylmethylene)bis(4-hydroxy-2H-chromen-2-one)]	30.8 ± 1.25	
COc1cc(C(c2c(O)c3ccccc3oc2=O)c2c(O)c3ccccc3oc2=O)ccc1O [Compound 15, 3,3′-((4-Hydroxy-3-methoxyphenyl)methylene)bis(4-hydroxy-2H-chromen-2-one)]	15.2 ± 0.45	
O=c1oc2ccccc2c(O)c1C(c1ccc(Cl)cc1Cl)c1c(O)c2ccccc2oc1=O [Compound 7, 3,3′-((2,4-Dichlorophenyl)methylene)bis(4-hydroxy-2H-chromen-2-one)]	3.15 ± 0.31	
O=c1oc2ccccc2c(O)c1C(c1ccc(Br)cc1)c1c(O)c2ccccc2oc1=O [Compound 6, 3,3′-((4-Bromophenyl)methylene)bis(4-hydroxy-2H-chromen-2-one)]	2.95 ± 0.05	
